Source: PMC11495195 (Drug Design, Development and Therapy, 2024)

What was measured:
[1] = In vitro liver microsome stability, human; format: in vitro ADME; settings: human liver microsomes; mean ± SD (n = 5)
How it was run: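 Test compound at 20 μM final was incubated with 0.5 mg/mL human or mouse liver microsomes and NADPH in 0.1 M phosphate buffer for 30 min at 37°C. The reaction was quenched with 2 volumes of cold acetonitrile plus internal standard, held overnight at −20°C and centrifuged. Supernatant was analysed by UPLC-MS/MS. 6-Hydroxycoumarin was the positive control; a no-NADPH blank was the negative control.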

[2] = Body weight and side-effects in H1299 xenograft mice; format: in vivo; settings: 6 mg/kg intraperitoneal; for body weight change: after 21 days of administration
How it was run: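 Female BALB/c nude mice, 5 weeks old, kept pathogen-free, received 1.4 × 10^6 NCI-H1299 cells subcutaneously. At about 75 mm3 tumours, mice were randomised (n = 5). Dosing was intraperitoneal at 6 mg/kg: vehicle (2% DMSO, 30% PEG-400, 68% ddH2O) or test compound daily for 21 days, doxorubicin every 3 days. Body weight was weighed every 3 days; mean ± SEM.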

PDHK1 = PDHK1 (Homo sapiens, UniProt Q15118); test: In vitro PDHK activity assay; format: biochemical; settings: read-out: Inhibition% at 10 µM, PDHK1, 10 µM; mean ± SD (n = 5)
PDHK1, sequence (Q15118 29-436): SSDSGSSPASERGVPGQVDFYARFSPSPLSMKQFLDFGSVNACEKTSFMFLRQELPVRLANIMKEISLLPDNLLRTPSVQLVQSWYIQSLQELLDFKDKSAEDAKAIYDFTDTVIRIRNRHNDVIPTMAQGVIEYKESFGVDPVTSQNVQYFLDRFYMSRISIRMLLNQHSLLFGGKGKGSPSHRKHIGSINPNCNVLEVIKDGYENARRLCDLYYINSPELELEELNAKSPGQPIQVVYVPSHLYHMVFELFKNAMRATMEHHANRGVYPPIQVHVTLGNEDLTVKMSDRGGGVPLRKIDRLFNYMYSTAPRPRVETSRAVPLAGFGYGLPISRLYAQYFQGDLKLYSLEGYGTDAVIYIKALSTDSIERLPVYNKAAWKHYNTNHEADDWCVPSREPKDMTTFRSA

| SMILES | CLint [1] [µL/min/mg] | other side-effects ([2]; 21 days) | body weight change [2] | inhibition at 10 µM (PDHK1) [%] |
| --- | --- | --- | --- | --- |
| CC(C)Oc1ccc(S(=O)(=O)c2ccc(Oc3cc(OCC(N)=O)c(C(=O)C(Cl)Cl)cc3[N+](=O)[O-])cc2)cc1 [Compound 32, 2-(2-(2,2-Dichloroacetyl)-5-(4-((4-isopropoxyphenyl)sulfonyl)phenoxy)-4-nitrophenoxy)acetamide] | 29.7 | No other side-effects were observed | decreased very little |  |
| O=C1c2ccccc2C(=O)c2c(Oc3ccc(C(=O)C(Cl)Cl)cc3[N+](=O)[O-])cccc21 [Compound 18, 1-(4-(2,2-Dichloroacetyl)-2-nitrophenoxy)anthracene-9,10-dione] |  |  |  | 26.5 to 30.1 |
| COc1cccc2c1C(=O)c1c(O)c3c(c(O)c1C2=O)C[C@@](O)(C(=O)CO)C[C@@H]3O[C@H]1C[C@H](N)[C@H](O)[C@H](C)O1 [DOX, doxorubicin, reference compound] |  |  | significant body weight loss |  |
